Measured values: ChEMBL document CHEMBL4308903, “Synthesis of amides from (E)-3-(1-chloro-3,4-dihydronaphthalen-2-yl)acrylic acid and substituted amino acid esters as NorA efflux pump inhibitors of Staphylococcus aureus” (Bioorg Med Chem, 2019)
Active and inactive are the calls of the source. The calls are words filed in the database; no cut-off is given here.

Legend:
[1] = target: T1, Quinolone resistance protein NorA (Staphylococcus aureus) (UniProt P0A0J7); assay: Inhibition of NorA in Staphylococcus aureus 1199B assessed as minimum concentration required to effectively reduce ciprofloxacin MIC by four fold by broth checkerboard microdilution method
T1 sequence (whole entry): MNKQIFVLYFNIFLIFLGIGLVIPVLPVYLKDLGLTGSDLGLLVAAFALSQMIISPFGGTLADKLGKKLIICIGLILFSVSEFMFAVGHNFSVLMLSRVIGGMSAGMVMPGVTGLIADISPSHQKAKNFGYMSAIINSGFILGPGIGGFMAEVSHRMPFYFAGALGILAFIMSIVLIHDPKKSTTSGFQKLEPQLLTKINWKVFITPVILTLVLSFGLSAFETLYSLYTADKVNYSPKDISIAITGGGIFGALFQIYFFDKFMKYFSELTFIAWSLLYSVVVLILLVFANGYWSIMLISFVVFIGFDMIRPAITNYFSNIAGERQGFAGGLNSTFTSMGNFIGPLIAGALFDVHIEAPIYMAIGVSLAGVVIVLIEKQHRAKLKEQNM
How it was run: (§1)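 Broth checkerboard microdilution in cation-adjusted Mueller–Hinton broth. Compounds tested at seven concentrations (50-0.7 μg/mL) against twofold serial dilutions of ciprofloxacin (32-0.06 μg/mL). MEC is the minimum concentration that lowers the ciprofloxacin MIC fourfold. Piperine and SK-20 served as reference EPIs.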

[2] = target: T1, Quinolone resistance protein NorA (Staphylococcus aureus); assay: Inhibition of NorA in Staphylococcus aureus 1199B assessed as reduction in ethidium bromide efflux at 50 uM measured after 5 mins by fluorescence assay relative to control
How it was run: (§2)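 SA-1199B grown on tryptone soya agar. Ethidium bromide efflux followed by fluorescence (excitation 530 nm, emission 600 nm) over 5 min with compound at 0–50 μM. Run in triplicate. Percent inhibition calculated from mean values against the no-inhibitor control.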

Staphylococcus aureus [3] = assay: Potentiation of ciprofloxacin-induced antibacterial activity in Staphylococcus aureus 1199 assessed as reduction in ciprofloxacin MIC at 0.8 to 50 ug/ml by broth checkerboard microdilution method relative to control; format: functional; how it was run: as §1
Staphylococcus aureus [4] = assay: Potentiation of ciprofloxacin-induced antibacterial activity in norA-deleted Staphylococcus aureus K1758 assessed as reduction in ciprofloxacin MIC at 0.8 to 50 ug/ml by broth checkerboard microdilution method relative to control; format: functional; how it was run: as §1
Staphylococcus aureus [5] = assay: Growth inhibition of Staphylococcus aureus 1199 at 50 ug/ml by broth microdilution method; format: organism-based
Staphylococcus aureus [6] = assay: Growth inhibition of norA-deleted Staphylococcus aureus K1758 at 50 ug/ml by broth microdilution method; format: organism-based
How it was run: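 MIC determined by broth microdilution in cation-adjusted Mueller–Hinton broth following CLSI guidelines. MIC is the lowest concentration giving no visible growth.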

[7] = target: T1, Quinolone resistance protein NorA (Staphylococcus aureus); assay: Inhibition of NorA Staphylococcus aureus 1199B assessed as reduction in ethidium bromide efflux at 6.25 to 50 uM measured at 5 mins interval for 30 mins by fluorescence assay relative to control
[8] = target: T1, Quinolone resistance protein NorA (Staphylococcus aureus); assay: Inhibition of NorA in Staphylococcus aureus 1199B assessed as […] at 25 uM measured at 5 mins interval for 60 mins by fluorescence assay relative to control; details: in the assay text read “for 30 mins” for “for 60 mins”
How it was run: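 Ethidium bromide accumulation measured in SA-1199B cells preloaded with ethidium bromide, with compound at 25 μM. Fluorescence gain (excitation 530 nm, emission 600 nm) recorded at 5-min intervals.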

[9] = target: T1, Quinolone resistance protein NorA (Staphylococcus aureus); assay: Inhibition of NorA in Staphylococcus aureus 1199B assessed as reduction in ethidium bromide efflux at 50 uM measured over 5 mins interval for 30 mins by fluorescence assay relative to control
[10] = target: T1, Quinolone resistance protein NorA (Staphylococcus aureus); assay: Inhibition of NorA in Staphylococcus aureus 1199B assessed as assessed as potentiation of ciprofloxacin-induced antibacterial activity by measuring reduction in ciprofloxacin MIC at 25 to 50 ug/ml by broth checkerboard microdilution method relative to control; how it was run: as §1
HepG2 = assay: Cytotoxicity against human HepG2 cells assessed as reduction in cell viability at 100 uM after 24 hrs by MTT assay; format: cell-based; details: hepg2, 24 h
How it was run: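 HepG2 monolayer (1×10^6 cells/well) in high-glucose DMEM exposed to 50 and 100 μM in triplicate for 24 h at 37°C, 5% CO2. MTT added, then formazan absorbance read at 570 nm. Percent cytotoxicity calculated against tamoxifen positive control (10 and 20 µg/mL) and untreated healthy cells.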

[11] = target: T1, Quinolone resistance protein NorA (Staphylococcus aureus); assay: Inhibition of NorA Staphylococcus aureus 1199B assessed as reduction in ethidium bromide efflux at 6.25 to 50 uM measured after 5 mins by fluorescence assay relative to control; how it was run: as §2
Staphylococcus aureus [12] = assay: Potentiation of ciprofloxacin-induced antibacterial activity in Staphylococcus aureus 1199 assessed as minimum concentration required to effectively reduce ciprofloxacin MIC by four fold by broth checkerboard microdilution method; format: functional; details: read-out: MEC; how it was run: as §1

Row | SMILES | MEC [1] | inhibition [2] | fold change (FC) (Staphylococcus aureus [3]) | fold change (FC) (Staphylococcus aureus [4]) | growth inhibition (GI) (Staphylococcus aureus [5]) | growth inhibition (GI) (Staphylococcus aureus [6]) | inhibition [7] | inhibition [8] | inhibition [9] | fold change (FC) [10] | Activity (HepG2) | inhibition [11] | minimal effective concentration (Staphylococcus aureus [12])
1 | COC(=O)[C@H]1CCCN1C(=O)/C=C/C1=C(Cl)c2ccccc2CC1 | 12.5 µg/mL | 52.6% | 0 | 0 | Toxic | Toxic |  |  |  |  |  |  | 
2 | COC(=O)CCNC(=O)/C=C/C1=C(Cl)c2ccccc2CC1 | 25 µg/mL |  | 0 | 0 | Non-Toxic | Non-Toxic |  |  |  |  |  |  | 
3 | COC(=O)CC1(NC(=O)/C=C/C2=C(Cl)c3ccccc3CC2)CCCCC1 | > 50 µg/mL |  | 0 | 0 | Non-Toxic | Non-Toxic |  |  |  |  |  |  | 
4 | COC(=O)C(C)(C)NC(=O)/C=C/C1=C(Cl)c2ccccc2CC1 | 12.5 µg/mL | 41.4% | 0 | 0 | Non-Toxic | Non-Toxic |  |  |  |  |  |  | 
5 | COC(=O)CC1(NC(=O)/C=C/C2=C(Cl)c3ccccc3CC2)CCC(C(C)(C)C)CC1 (configuration not stated) | > 50 µg/mL |  | 0 | 0 | Non-Toxic | Non-Toxic |  |  |  |  |  |  | 
6 | CC[C@@H](C)[C@H](NC(=O)/C=C/C1=C(Cl)c2ccccc2CC1)C(=O)OC | 12.5 µg/mL | 58.2% | 2 | 0 | Non-Toxic | Non-Toxic |  |  |  |  |  |  | 
7 | COC(=O)CNC(=O)/C=C/C1=C(Cl)c2ccccc2CC1 | > 50 µg/mL |  | 0 | 0 | Non-Toxic | Non-Toxic |  |  |  |  |  |  | 
8 | COC(=O)[C@H]1[C@H]2C[C@@H]3c4[nH]c5cc(OC)ccc5c4CCN3C[C@H]2C[C@@H](OC(=O)c2cc(OC)c(OC)c(OC)c2)[C@@H]1OC [RESERPINE] |  |  | 2 | 0 | Non-Toxic | Non-Toxic | Active | Active |  |  |  |  | 
9 | COC(=O)[C@H](C)NC(=O)/C=C/C1=C(Cl)c2ccccc2CC1 | 25 µg/mL |  | 0 | 0 | Non-Toxic | Non-Toxic |  |  |  |  |  |  | 
10 | COC(=O)[C@H](CC(C)C)NC(=O)/C=C/C1=C(Cl)c2ccccc2CC1 | 12.5 µg/mL | 56.2% | 2 | 0 | Non-Toxic | Non-Toxic |  |  |  |  |  |  | 
11 | COC(=O)[C@H](Cc1c[nH]c2ccccc12)NC(=O)/C=C/C1=C(Cl)c2ccccc2CC1 | 1.5 µg/mL |  | 4 | 0 | Non-Toxic | Non-Toxic | > 80% | inactive | 83.9% | 16 | Non-Toxic |  | 
12 | CCC(/C=C/C(=O)N1CCCCC1)=C\c1ccc2c(c1)OCO2 | 6.25 µg/mL |  | 4 | 0 | Non-Toxic | Non-Toxic |  |  | 68.8% |  |  |  | 
13 | COC(=O)[C@@H](NC(=O)/C=C/C1=C(Cl)c2ccccc2CC1)C(C)C | 3.12 µg/mL | 67.2% | 2 | 0 | Non-Toxic | Non-Toxic |  |  |  |  |  | 67.2% | 
14 | COC(=O)[C@@H]1CCCN1C(=O)/C=C/C1=C(Cl)c2ccccc2CC1 | 6.25 µg/mL | 80.3% | 2 | 0 | Non-Toxic | Non-Toxic |  |  |  |  |  | > 80% | 50 µg/mL
15 | COC(=O)[C@H](Cc1ccc(O)cc1)NC(=O)/C=C/C1=C(Cl)c2ccccc2CC1 | 1.5 µg/mL |  | 4 | 0 | Non-Toxic | Non-Toxic | > 80% | Active | 85.2% | 16 | Non-Toxic |  | 
16 | COC(=O)[C@H](Cc1ccccc1)NC(=O)/C=C/C1=C(Cl)c2ccccc2CC1 | 12.5 µg/mL | 48% | 0 | 0 | Non-Toxic | Non-Toxic |  |  |  |  |  |  | 
17 | COC(=O)CCCNC(=O)/C=C/C1=C(Cl)c2ccccc2CC1 | > 50 µg/mL |  | 0 | 0 | Non-Toxic | Non-Toxic |  |  |  |  |  |  | 
